Test results as given in ChEMBL document CHEMBL5120972, “Small-Molecule Inhibitors of the MLL1 CXXC Domain, an Epigenetic Reader of DNA Methylation” (ACS Med Chem Lett, 2022).
Active and inactive are the calls of the source. The calls are words filed in the database; no cut-off is given here.

The molecules below were run against Histone-lysine N-methyltransferase 2A (Homo sapiens, UniProt Q03164) (assay: Inhibition of GST-tagged human MLL1 (1147 to 1203 residues) expressed in Escherichia coli BL21 cells incubated for 30 mins by fluorescence polarization assay).
Sequence of Histone-lysine N-methyltransferase 2A (Q03164 1-2718 limits assumed): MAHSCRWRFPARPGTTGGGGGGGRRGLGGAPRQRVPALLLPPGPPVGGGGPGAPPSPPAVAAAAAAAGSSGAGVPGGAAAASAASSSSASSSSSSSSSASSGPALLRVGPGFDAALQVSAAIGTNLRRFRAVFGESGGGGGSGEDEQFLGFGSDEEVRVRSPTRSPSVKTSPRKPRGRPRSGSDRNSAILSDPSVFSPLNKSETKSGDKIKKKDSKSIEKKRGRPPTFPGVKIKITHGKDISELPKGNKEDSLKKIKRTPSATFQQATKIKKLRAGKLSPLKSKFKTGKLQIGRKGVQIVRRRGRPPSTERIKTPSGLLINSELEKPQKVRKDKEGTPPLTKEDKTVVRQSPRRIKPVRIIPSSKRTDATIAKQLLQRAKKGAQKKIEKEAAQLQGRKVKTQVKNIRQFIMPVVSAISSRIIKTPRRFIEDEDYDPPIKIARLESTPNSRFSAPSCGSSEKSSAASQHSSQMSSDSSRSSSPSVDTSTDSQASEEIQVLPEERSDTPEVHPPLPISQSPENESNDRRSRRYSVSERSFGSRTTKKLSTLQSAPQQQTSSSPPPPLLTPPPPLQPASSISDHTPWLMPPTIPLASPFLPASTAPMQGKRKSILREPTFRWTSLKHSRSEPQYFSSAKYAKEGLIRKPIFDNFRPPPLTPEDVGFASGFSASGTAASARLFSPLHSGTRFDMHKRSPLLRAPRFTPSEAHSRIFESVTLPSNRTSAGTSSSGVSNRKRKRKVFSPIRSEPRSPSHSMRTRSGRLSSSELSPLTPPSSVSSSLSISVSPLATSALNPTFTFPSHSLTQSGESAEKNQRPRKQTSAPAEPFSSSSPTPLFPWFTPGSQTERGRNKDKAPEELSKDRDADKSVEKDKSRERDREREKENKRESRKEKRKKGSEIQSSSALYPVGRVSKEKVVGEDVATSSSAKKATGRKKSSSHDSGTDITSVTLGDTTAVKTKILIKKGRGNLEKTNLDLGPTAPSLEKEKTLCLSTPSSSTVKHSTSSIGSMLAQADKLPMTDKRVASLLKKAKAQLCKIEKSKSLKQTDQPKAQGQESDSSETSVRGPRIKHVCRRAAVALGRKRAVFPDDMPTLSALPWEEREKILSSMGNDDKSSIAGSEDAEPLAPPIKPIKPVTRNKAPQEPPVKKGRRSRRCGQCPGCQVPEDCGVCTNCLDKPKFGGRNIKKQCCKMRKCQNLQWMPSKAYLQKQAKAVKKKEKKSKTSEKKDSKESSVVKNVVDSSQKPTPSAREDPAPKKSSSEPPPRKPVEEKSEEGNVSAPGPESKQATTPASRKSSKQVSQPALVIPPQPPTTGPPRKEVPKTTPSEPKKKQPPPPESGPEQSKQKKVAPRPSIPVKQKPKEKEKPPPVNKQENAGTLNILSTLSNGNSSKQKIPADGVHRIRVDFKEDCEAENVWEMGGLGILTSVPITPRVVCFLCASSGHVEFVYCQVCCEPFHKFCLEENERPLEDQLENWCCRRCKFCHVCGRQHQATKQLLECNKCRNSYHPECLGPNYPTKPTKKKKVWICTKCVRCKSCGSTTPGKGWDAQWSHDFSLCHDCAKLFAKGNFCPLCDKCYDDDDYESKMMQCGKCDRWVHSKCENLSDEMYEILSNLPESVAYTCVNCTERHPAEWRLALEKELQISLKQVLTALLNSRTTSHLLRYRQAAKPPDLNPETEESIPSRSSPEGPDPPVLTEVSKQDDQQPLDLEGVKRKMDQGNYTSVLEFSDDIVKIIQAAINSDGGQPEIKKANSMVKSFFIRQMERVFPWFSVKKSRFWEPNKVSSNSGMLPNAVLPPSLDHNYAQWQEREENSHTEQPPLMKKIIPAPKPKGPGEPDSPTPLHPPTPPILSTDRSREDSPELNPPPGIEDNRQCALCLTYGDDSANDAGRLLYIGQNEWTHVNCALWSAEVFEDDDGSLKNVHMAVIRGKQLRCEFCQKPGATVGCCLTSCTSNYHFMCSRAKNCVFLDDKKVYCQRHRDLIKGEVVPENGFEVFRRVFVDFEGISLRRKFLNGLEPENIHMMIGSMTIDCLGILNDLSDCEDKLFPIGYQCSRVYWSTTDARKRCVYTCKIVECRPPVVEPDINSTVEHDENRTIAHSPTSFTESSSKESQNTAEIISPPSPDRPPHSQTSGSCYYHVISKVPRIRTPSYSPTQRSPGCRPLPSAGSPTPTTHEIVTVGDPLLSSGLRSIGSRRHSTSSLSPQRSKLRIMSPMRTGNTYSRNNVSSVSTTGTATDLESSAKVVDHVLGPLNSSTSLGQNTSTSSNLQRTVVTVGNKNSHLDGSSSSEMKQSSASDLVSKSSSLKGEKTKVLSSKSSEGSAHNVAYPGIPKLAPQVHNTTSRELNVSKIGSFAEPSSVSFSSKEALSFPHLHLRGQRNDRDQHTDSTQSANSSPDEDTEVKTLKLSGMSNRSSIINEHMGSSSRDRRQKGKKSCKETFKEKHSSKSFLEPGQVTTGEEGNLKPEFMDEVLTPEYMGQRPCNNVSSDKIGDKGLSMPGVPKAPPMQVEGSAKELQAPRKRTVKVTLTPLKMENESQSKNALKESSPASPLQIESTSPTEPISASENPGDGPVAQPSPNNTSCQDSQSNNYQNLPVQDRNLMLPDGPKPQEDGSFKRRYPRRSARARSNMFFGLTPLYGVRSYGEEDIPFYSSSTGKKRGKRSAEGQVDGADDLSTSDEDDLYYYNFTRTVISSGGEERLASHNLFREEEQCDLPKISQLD
Sequence of Histone-lysine N-methyltransferase 2A (Q03164 2719-3969 limits assumed): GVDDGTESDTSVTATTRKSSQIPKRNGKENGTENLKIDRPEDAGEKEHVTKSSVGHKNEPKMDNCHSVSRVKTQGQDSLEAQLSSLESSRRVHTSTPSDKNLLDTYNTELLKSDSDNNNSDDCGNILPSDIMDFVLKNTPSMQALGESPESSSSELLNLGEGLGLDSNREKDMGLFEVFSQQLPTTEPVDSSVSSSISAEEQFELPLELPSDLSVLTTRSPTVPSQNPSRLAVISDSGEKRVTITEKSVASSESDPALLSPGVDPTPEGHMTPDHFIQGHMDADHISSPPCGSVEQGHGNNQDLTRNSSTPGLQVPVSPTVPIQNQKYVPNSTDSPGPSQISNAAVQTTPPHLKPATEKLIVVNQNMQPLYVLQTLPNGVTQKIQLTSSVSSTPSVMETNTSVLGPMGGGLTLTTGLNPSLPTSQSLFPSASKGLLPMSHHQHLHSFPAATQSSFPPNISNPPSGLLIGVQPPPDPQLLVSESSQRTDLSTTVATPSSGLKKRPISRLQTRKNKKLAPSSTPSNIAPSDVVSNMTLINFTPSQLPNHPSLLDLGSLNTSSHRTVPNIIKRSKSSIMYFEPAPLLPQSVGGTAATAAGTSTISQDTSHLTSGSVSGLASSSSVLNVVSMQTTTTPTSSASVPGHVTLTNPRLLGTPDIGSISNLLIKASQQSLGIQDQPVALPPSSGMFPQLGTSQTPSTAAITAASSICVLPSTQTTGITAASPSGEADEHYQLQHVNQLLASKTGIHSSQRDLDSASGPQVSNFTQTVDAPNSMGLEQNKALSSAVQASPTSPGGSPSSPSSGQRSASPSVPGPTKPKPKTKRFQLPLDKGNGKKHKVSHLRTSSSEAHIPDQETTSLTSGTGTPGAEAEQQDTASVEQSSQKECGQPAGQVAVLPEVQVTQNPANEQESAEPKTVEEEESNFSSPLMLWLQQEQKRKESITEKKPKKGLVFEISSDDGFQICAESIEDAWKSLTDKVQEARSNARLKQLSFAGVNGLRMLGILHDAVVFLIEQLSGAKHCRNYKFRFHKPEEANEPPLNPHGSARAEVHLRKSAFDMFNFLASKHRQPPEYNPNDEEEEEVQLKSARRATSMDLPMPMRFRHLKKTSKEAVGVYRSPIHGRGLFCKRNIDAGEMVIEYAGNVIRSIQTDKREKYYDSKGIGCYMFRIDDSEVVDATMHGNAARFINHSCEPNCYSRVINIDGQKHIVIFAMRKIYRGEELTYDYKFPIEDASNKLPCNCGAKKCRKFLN
In short: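 Competition fluorescence polarization assay. CXXC domain protein is held at 2× its own KD. All domains are expressed and purified by the same method. Standard deviations come from three separate measurements.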
C=CC(=O)N1CCC(C(=O)NS(=O)(=O)CC)(c2ccccc2)CC1 showed an IC50 of 114 µM. For C=CC(=O)N1CCC(C(=O)NS(=O)(=O)c2ccc(Cl)cc2)(c2ccccc2)CC1, the IC50 was 153 µM. With C=CC(=O)N1CCC(C(=O)O)(c2ccc(N(C)C)cc2)CC1 the IC50 was 827 µM. For C=CC(=O)N1CCC(C(=O)NS(=O)(=O)c2ccc(F)cc2)(c2ccccc2)CC1, the IC50 was 74 µM. Molecule C=CC(=O)N1CCC(C(=O)O)(c2ccc(C)cc2)CC1 has an IC50 of 495 µM. With C=CC(=O)N1CCC(C(=O)NS(=O)(=O)c2ccc(OC)cc2)(c2ccccc2)CC1 the IC50 was 76 µM. C=CC(=O)N1CCC(C(=O)O)(c2cccc(OCC)c2)CC1 was tested, and the IC50 was 51 µM. Work on C=CC(=O)N1CCC(C(=O)NS(=O)(=O)c2ccc(C)cc2)(c2ccccc2)CC1 yielded an IC50 of 136 µM.

What follows are molecules tested on MV4-11 (assay: Anti-proliferative activity against human MV4-11 cells harboring MLL fusion protein assessed as inhibition of cell viability upto 120 uM for 72 hrs by MTT assay).
Assay type: functional, cell-based
In short: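 MV4-11 MLL-fusion leukemia cells are exposed to compound across a concentration range for 72 h. Growth is read out by MTT assay, with three replicates.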
C=CC(=O)N1CCC(C(=O)OCC)(c2ccccc2)CC1 was tested, and the Activity was “Active”.
